The results in this text go back to ChEMBL document CHEMBL1255227, “Novel pyridylmethylamines as highly selective 5-HT(1A) superagonists” (J Med Chem, 2010).

The first assay concerns the target T1, 5-hydroxytryptamine receptor 1A (Homo sapiens, UniProt P08908).
T1 sequence (P08908 whole entry): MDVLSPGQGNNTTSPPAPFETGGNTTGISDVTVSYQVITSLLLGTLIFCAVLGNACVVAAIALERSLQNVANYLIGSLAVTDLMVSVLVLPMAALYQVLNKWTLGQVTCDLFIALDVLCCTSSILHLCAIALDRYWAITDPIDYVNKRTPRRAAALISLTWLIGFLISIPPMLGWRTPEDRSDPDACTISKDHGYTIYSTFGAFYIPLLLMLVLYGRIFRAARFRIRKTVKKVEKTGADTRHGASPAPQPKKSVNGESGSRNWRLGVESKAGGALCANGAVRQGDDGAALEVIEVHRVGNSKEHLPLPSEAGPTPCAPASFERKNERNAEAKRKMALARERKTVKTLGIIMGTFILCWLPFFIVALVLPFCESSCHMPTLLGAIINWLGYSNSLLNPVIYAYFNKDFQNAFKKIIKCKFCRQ
The assay is described as follows: Intrinsic activity at human 5-HT1A receptor expressed in CHO cells assessed as increase of serotonin-induced [35S]GTPgammaS binding. Format: functional, cell-based. The procedure, abridged:
(§1)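 Membranes from CHO cells stably expressing human 5-HT1A were incubated with 0.1 nM [35S]GTPγS and test compound at eight concentrations (0.01-10000 nM), in hexaduplicate. Values come from a mean curve of four experiments. Emax is expressed relative to the maximal serotonin effect.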
For orientation: Binding of GTPγS marks nucleotide exchange on a G protein.
Broadly, the EC50 is the midpoint of the concentration-response curve. For `Cc1ccc(CNCC2(F)CCN(C(=O)c3ccoc3)CC2)nc1`, the EC50 amounted to 240 nM.
Same read-out and setting: the value for `Cc1ccc(CNCC2(O)CC3CCC(C2)N3C(=O)c2ccc(F)c(Cl)c2)nc1` (centres undefined) was 18 nM; that for `Cc1ccc(CNCC2(F)CCN(C(=O)c3sc(Br)c4c3OCCO4)CC2)nc1` was 63 nM.
With `Cc1ccc(CNCC2(F)CCN(C(=O)c3cc4sccc4s3)CC2)nc1`, the EC50 is 130 nM.
For `Cc1ccc(CNCC2(F)CCN(C(=O)c3cc4ccccc4s3)CC2)nc1`, the EC50 was found to be 240 nM.
`Cc1ccc(CNCC2(F)CCN(C(=O)C34CC5CC(CC(C5)C3)C4)CC2)nc1`: the EC50 turned out to be 11 nM.
Same read-out and setting: for `Cc1ccc(CNCC2(F)CCN(C(=O)c3ccc(C)s3)CC2)nc1` the value was 42 nM; for `Cc1ccc(CNCC2(F)CCN(C(=O)C34CC5CC(CC(O)(C5)C3)C4)CC2)nc1`, 600 nM; for `Cc1ccc(CNCC2(F)CCN(C(=O)c3ccc(Br)s3)CC2)nc1`, 30 nM.
Take `Cc1ccc(CNCC2(F)CCN(C(=O)c3sccc3Br)CC2)nc1`: the EC50 stood at 20 nM.
The same measure, in the same setting: the value for `CSc1ccc(C(=O)N2CCC(F)(CNCc3ccc(C)cn3)CC2)s1` was 54 nM; that for `Cc1ccc(CNCC2(F)CCN(C(=O)c3ccc(Cl)s3)CC2)nc1` was 46 nM.
The same measure, in the same setting: the value for `Cc1ccc(CNCC2(F)CCN(C(=O)c3ccc4[nH]ccc4c3)CC2)nc1` was 100 nM; that for `Cc1ccc(CNCC2(F)CCN(C(=O)c3cc4ccsc4s3)CC2)nc1` was 39 nM.
Take `Cc1ccc(CNCC2(F)CCN(C(=O)c3cnn4ccccc34)CC2)nc1`: the concentration for a half-maximal effect (EC50) was 310 nM.
With `Cc1ccc(CNCC2(F)CCN(C(=O)c3ccc4ccccc4c3)CC2)nc1`, the EC50 was determined as 52 nM.
With `Cc1ccc(CN(C)CC2(F)CCN(C(=O)c3ccc(F)c(Cl)c3)CC2)nc1`, the concentration giving a half-maximal response (EC50) stood at 8.6 nM.
The same measure, in the same setting: for `Cc1ccc(CNCC2(F)CCN(C(=O)C34CC5CC(CC3C5)C4)CC2)nc1` the value was 47 nM.
Same read-out and setting: for `Cc1ccc(CNCC2(F)CCN(C(=O)C34CC5CC(CC(Cl)(C5)C3)C4)CC2)nc1` the value was 48 nM.
In the case of `Cc1ccc(CNCC2(F)CCN(C(=O)C34CCCC(CCC3)C4)CC2)nc1`, the EC50 amounted to 26 nM.
The same measure, in the same setting: for `Cc1ccc(CNCC2(F)CCN(C(=O)c3ccccc3)CC2)nc1` the value was 13 nM; for `Cc1ccc(CNCC2(O)CCN(C(=O)c3ccc(F)c(Cl)c3)CC2)nc1`, 6.6 nM.
Regarding `Cc1ccc(CNC[C@@]2(O)C[C@H]3CC[C@@H](C2)N3C(=O)c2ccccc2)nc1` (stereo in doubt; 34), the EC50 came to 270 nM.
Still for that read-out and setting: for `Cc1ccc(CNCC2(F)CCN(C(=O)c3cc4ccccc4o3)CC2)nc1` the value was 34 nM.
Still for that read-out and setting: the value for `Cc1ccc(CNCC2(F)CCN(C(=O)c3cc(C)cs3)CC2)nc1` was 20 nM.
As for `Cc1ccc(CNCC2(O)CC3CCC(C2)N3C(=O)c2ccsc2)nc1` (centres undefined), the EC50 came out at 32 nM.
Still for that read-out and setting: for `Cc1ccc(CNCC2(F)CCN(C(=O)c3cc4ccccn4n3)CC2)nc1` the value was 93 nM.

Molecular target in another assay: not listed separately
Description: Displacement of [3H]WAY-100635 from 5-HT1A receptor in pig cortex membranes. Format: cell membranes, Sus scrofa. For orientation: Displacement assays read how much labelled ligand stays bound in the presence of the test substance.
What is called Ki is the dissociation constant of the complex between target and ligand, obtained from inhibition or displacement. Read a low Ki as a stronger hold on the target. The compound `Cc1ccc(CNCC2(F)CCN(C(=O)c3ccoc3)CC2)nc1` displayed a Ki of 182 nM.
Compound `Cc1ccc(CNCC2(O)CC3CCC(C2)N3C(=O)c2ccc(F)c(Cl)c2)nc1` (centres undefined) had a Ki of 17 nM.
The same measure, in the same setting: for `Cc1ccc(CNC[C@@]2(O)C[C@H]3CCC[C@@H](C2)N3C(=O)c2ccccc2)nc1` (stereo in doubt; 41) the value was 150 nM; for `Cc1ccc(CNCC2(F)CCN(C(=O)c3ccc(F)s3)CC2)nc1`, 35 nM.
The same measure, in the same setting: the value for `Cc1ccc(CNCC2(F)CCN(C(=O)c3sc(Br)c4c3OCCO4)CC2)nc1` was 32 nM; that for `Cc1ccc(CNC[C@@]2(O)C[C@H]3CC[C@@H](C2)N3C(=O)c2ccccc2)nc1` (stereo in doubt; 38) was 63 nM.
`Cc1ccc(CNCC2(F)CCN(C(=O)C3CCc4ccccc4C3)CC2)nc1` (centres undefined): the Ki was 160 nM.
Compound `Cc1ccc(CNCC2(F)CCN(C(=O)c3cc4sccc4s3)CC2)nc1` had a Ki of 37 nM.
Same read-out and setting: the value for `Cc1ccc(CNCC2(F)CCN(C(=O)c3cc4ccccc4s3)CC2)nc1` was 190 nM; that for `Cc1ccc(CNCC2(F)CCN(C(=O)C34CC5CC(CC(C5)C3)C4)CC2)nc1` was 17 nM.
In turn, `Cc1ccc(CNCC2(F)CCN(C(=O)c3ccc(C)s3)CC2)nc1` gave a Ki of 14 nM.
Regarding `Cc1ccc(CNCC2(F)CCN(C(=O)C34CC5CC(CC(O)(C5)C3)C4)CC2)nc1`, the Ki was determined as 1300 nM.
Still for that read-out and setting: the value for `Cc1ccc(CNCC2(F)CCN(C(=O)c3ccc(Br)s3)CC2)nc1` was 19 nM; that for `Cc1ccc(CNCC2(F)CCN(C(=O)c3sccc3Br)CC2)nc1` was 32 nM.
Take `CSc1ccc(C(=O)N2CCC(F)(CNCc3ccc(C)cn3)CC2)s1`: affinity was put at a Ki of 18 nM.
On the same count and under the same terms, for `Cc1ccc(CNCC2(F)CCN(C(=O)c3ccc(Cl)s3)CC2)nc1` the value was 21 nM; for `Cc1ccc(CNCC2(F)CCN(C(=O)c3ccc4[nH]ccc4c3)CC2)nc1`, 380 nM.
The same measure, in the same setting: the value for `Cc1ccc(CNCC2(F)CCN(C(=O)c3cc4ccsc4s3)CC2)nc1` was 46 nM; that for `Cc1ccc(CNCC2(F)CCN(C(=O)c3cnn4ccccc34)CC2)nc1` was 93 nM; that for `Cc1ccc(CNCC2(F)CCN(C(=O)c3ccc4ccccc4c3)CC2)nc1` was 15 nM.
Take `Cc1ccc(CN(C)CC2(F)CCN(C(=O)c3ccc(F)c(Cl)c3)CC2)nc1`: the inhibitory constant (Ki) turned out to be 74 nM.
Same read-out and setting: the value for `Cc1ccc(CNCC2(F)CCN(C(=O)C34CC5CC(CC3C5)C4)CC2)nc1` was 11 nM; that for `Cc1ccc(CNCC2(F)CCN(C(=O)C34CC5CC(CC(Cl)(C5)C3)C4)CC2)nc1` was 92 nM; that for `Cc1ccc(CNCC2(F)CCN(C(=O)C34CCCC(CCC3)C4)CC2)nc1` was 19 nM.
The same measure, in the same setting: the value for `Cc1ccc(CNCC2(F)CCN(C(=O)c3ccccc3)CC2)nc1` was 15 nM; that for `Cc1ccc(CNCC2(O)CCN(C(=O)c3ccc(F)c(Cl)c3)CC2)nc1` was 11 nM.
Turning to `Cc1ccc(CNC[C@@]2(O)C[C@H]3CC[C@@H](C2)N3C(=O)c2ccccc2)nc1` (stereo in doubt; 34), the Ki is 100 nM.
The same measure, in the same setting: the value for `Cc1ccc(CNCC2(F)CCN(C(=O)c3cc4ccccc4o3)CC2)nc1` was 64 nM; that for `Cc1ccc(CNCC2(F)CCN(C(=O)c3cc(C)cs3)CC2)nc1` was 8.3 nM; that for `Cc1ccc(CNCC2(O)CC3CCC(C2)N3C(=O)c2ccsc2)nc1` (centres undefined) was 43 nM.
Same read-out and setting: the value for `Cc1ccc(CNCC2(F)CCN(C(=O)c3cc4ccccn4n3)CC2)nc1` was 180 nM.

For another assay, the target named is T2, 5-hydroxytryptamine receptor 1A (Homo sapiens) (UniProt P08908).
T2 sequence (whole entry): T1 sequence (P08908 whole entry)
The assay is described as follows: Intrinsic activity at human 5-HT1A receptor expressed in CHO cells assessed as increase of serotonin-induced [35S]GTPgammaS binding relative to serotonin. The assay is classed as functional, cell-based. In a few lines: as §1
The term Emax denotes the size of the effect at its maximum, as opposed to the concentration needed. Turning to `Cc1ccc(CNCC2(F)CCN(C(=O)c3ccoc3)CC2)nc1`, the Emax was 99%.
In the case of `Cc1ccc(CNCC2(O)CC3CCC(C2)N3C(=O)c2ccc(F)c(Cl)c2)nc1` (centres undefined), the Emax was determined as 121%.
On the same count and under the same terms, the value for `Cc1ccc(CNCC2(F)CCN(C(=O)c3sc(Br)c4c3OCCO4)CC2)nc1` was 102%.
On the same count and under the same terms, the value for `Cc1ccc(CNCC2(F)CCN(C(=O)c3cc4sccc4s3)CC2)nc1` was 100%; that for `Cc1ccc(CNCC2(F)CCN(C(=O)c3cc4ccccc4s3)CC2)nc1` was 116%.
With `Cc1ccc(CNCC2(F)CCN(C(=O)C34CC5CC(CC(C5)C3)C4)CC2)nc1`, the Emax is 98%.
On the same count and under the same terms, the value for `Cc1ccc(CNCC2(F)CCN(C(=O)c3ccc(C)s3)CC2)nc1` was 104%.
On the same count and under the same terms, the value for `Cc1ccc(CNCC2(F)CCN(C(=O)C34CC5CC(CC(O)(C5)C3)C4)CC2)nc1` was 90%; that for `Cc1ccc(CNCC2(F)CCN(C(=O)c3ccc(Br)s3)CC2)nc1` was 95%; that for `Cc1ccc(CNCC2(F)CCN(C(=O)c3sccc3Br)CC2)nc1` was 104%.
On the same count and under the same terms, for `CSc1ccc(C(=O)N2CCC(F)(CNCc3ccc(C)cn3)CC2)s1` the value was 91%.
Regarding `Cc1ccc(CNCC2(F)CCN(C(=O)c3ccc(Cl)s3)CC2)nc1`, the maximal response (Emax) is 101%.
Regarding `Cc1ccc(CNCC2(F)CCN(C(=O)c3ccc4[nH]ccc4c3)CC2)nc1`, the Emax came out at 94%.
On the same count and under the same terms, the value for `Cc1ccc(CNCC2(F)CCN(C(=O)c3cc4ccsc4s3)CC2)nc1` was 103%; that for `Cc1ccc(CNCC2(F)CCN(C(=O)c3cnn4ccccc34)CC2)nc1` was 96%; that for `Cc1ccc(CNCC2(F)CCN(C(=O)c3ccc4ccccc4c3)CC2)nc1` was 110%.
Still for that read-out and setting: the value for `Cc1ccc(CN(C)CC2(F)CCN(C(=O)c3ccc(F)c(Cl)c3)CC2)nc1` was 77%; that for `Cc1ccc(CNCC2(F)CCN(C(=O)C34CC5CC(CC3C5)C4)CC2)nc1` was 96%; that for `Cc1ccc(CNCC2(F)CCN(C(=O)C34CC5CC(CC(Cl)(C5)C3)C4)CC2)nc1` was 91%.
Regarding `Cc1ccc(CNCC2(F)CCN(C(=O)C34CCCC(CCC3)C4)CC2)nc1`, the maximal effect (Emax) came out at 96%.
Still for that read-out and setting: for `Cc1ccc(CNCC2(F)CCN(C(=O)c3ccccc3)CC2)nc1` the value was 96%; for `Cc1ccc(CNCC2(O)CCN(C(=O)c3ccc(F)c(Cl)c3)CC2)nc1`, 109%.
Still for that read-out and setting: for `Cc1ccc(CNCC2(F)CCN(C(=O)c3cc4ccccc4o3)CC2)nc1` the value was 87%; for `Cc1ccc(CNCC2(F)CCN(C(=O)c3cc(C)cs3)CC2)nc1`, 101%; for `Cc1ccc(CNCC2(O)CC3CCC(C2)N3C(=O)c2ccsc2)nc1` (centres undefined), 101%.
Still for that read-out and setting: the value for `Cc1ccc(CNCC2(F)CCN(C(=O)c3cc4ccccn4n3)CC2)nc1` was 80%.
